Results pooled from the literature.
Lines come from different studies, so protocols differ. Values after ≈ are worked out from the molar mass of the structure shown.

`COc1ccc(N2N=C(C(C)=O)SC2=C(C#N)C(=O)c2ccc(Nc3cnccn3)cc2)cc1` gave an MIC of 50 µg/mL (≈ 106 µM) (Salmonella enterica; microbial growth, broth dilution; ATCC13076 TYPHIMURIUM).
For `CS(=O)(=O)Oc1ccc(C=NNC(=O)CSc2nc3ccc(Cl)cc3c(=O)n2-c2ccccc2)cc1`, the inhibition zone was 2 mm (Salmonella enterica; microbial growth, well diffusion; TYPHIMURIUM; 20 µg/mL).
For `CC(C)(C)c1cc(NC(=O)Nc2ccc(-c3cn4c(n3)sc3cc(OCCN5CCOCC5)ccc34)cc2)no1`, the GI50 was greater than 10 µM (BJ; cell growth or viability; 72 h).
For `COc1ccc(C=NNC(=O)CSc2nc3c(C)cccc3c(=O)n2-c2ccccc2)cc1OS(C)(=O)=O`, the inhibition zone was 3 mm (Salmonella enterica; microbial growth, well diffusion; TYPHIMURIUM; 20 µg/mL).
`COc1ccccc1CNc1ccc(C(=O)O)cc1` gave an IC50 of greater than 100 µM (NCI-H69; cell growth or viability, resazurin; 72 h).
With `Cc1nc(Nc2ncc(C(=O)Nc3c(C)cccc3Cl)s2)cc(N2CC[C@H](O)C2)n1` the inhibition was 61% (JVM-2; cell growth or viability, ATP luminescence; 10 µM, 72 h).
For `O=C(O)c1cn(C2CC2)c2cc(N3CCNCC3)c(F)cc2c1=O`, the inhibition zone was 4 mm (Salmonella enterica; microbial growth, well diffusion; TYPHIMURIUM; 20 µg/mL).
With `O=C(N[C@H](CO)[C@H](O)c1ccc([N+](=O)[O-])cc1)C(Cl)Cl` the MIC was 6.25 µg/mL (≈ 19.3 µM) (Salmonella enterica; microbial growth, broth dilution; ATCC13076 TYPHIMURIUM).
The inhibition zone of `CCS(=O)(=O)Oc1ccc(C=NNC(=O)CSc2nc3ccc(Cl)cc3c(=O)n2-c2ccccc2)cc1` is reported as 2 mm (Bacillus cereus; microbial growth, well diffusion; 20 µg/mL).
`Cc1n[nH]c2ccc3nc(-c4ccc(C(=O)NCCN(C)C)cc4F)c4c(c3c12)CCCCC4` has a GI50 of greater than 10 µM (BJ; cell growth or viability; 72 h).
`O=C(O)c1ccc(NCc2cccc(O)c2O)cc1` has an IC50 of 32.2 µM (NCI-H69; cell growth or viability, resazurin; 72 h).
With `COc1ccc(-n2nc(C(=O)c3ccc(Nc4cnccn4)cc3)sc2=N)cc1` the MIC was 50 µg/mL (≈ 124 µM) (Salmonella enterica; microbial growth, broth dilution; ATCC13076 TYPHIMURIUM).
The GI50 of `CN(C)CCNC(=O)c1ccc(-c2nc3ccc4[nH]ncc4c3c3c2CCCCC3)cc1` is reported as 8.63 µM (BJ; cell growth or viability; 72 h).
The inhibition zone of `CCCS(=O)(=O)Oc1ccc(C=NNC(=O)CSc2nc3ccc(Cl)cc3c(=O)n2-c2ccccc2)cc1OC` is reported as 2 mm (Bacillus cereus; microbial growth, well diffusion; 20 µg/mL).
The GI50 of `Cc1n[nH]c2ccc3nc(-c4ccc(C(=O)NCCN(C)C)cc4F)c4c(c3c12)CCCC4` is reported as 2.21 µM (BJ; cell growth or viability; 72 h).
With `CN(C)c1ccc(CNc2ccc(C(=O)O)cc2)cc1` the IC50 was greater than 100 µM (NCI-H69; cell growth or viability, resazurin; 72 h).
With `CC(=O)C1=NN(c2ccccc2)C(=C(C#N)C(=O)c2ccc(Nc3cnccn3)cc2)S1` the MIC was 100 µg/mL (≈ 227 µM) (Salmonella enterica; microbial growth, broth dilution; ATCC13076 TYPHIMURIUM).
For `COc1cc(CNc2ccc(C(=O)O)cc2)cc(OC)c1O`, the IC50 was greater than 100 µM (NCI-H69; cell growth or viability, resazurin; 72 h).
For `CCc1nc(C(N)=O)c(Nc2ccc(N3CCC(N4CCN(C)CC4)CC3)c(OC)c2)nc1NC1CCOCC1`, the GI50 was greater than 10 µM (BJ; cell growth or viability; 72 h).
